Data reported in article PMC8880306 (Journal of medicinal chemistry, 2021).
Changes are numbered by the printed parent chain.

Tests used:
[1] = Oral bioavailability of ARD-61 in mice; assay type: in vivo; settings: mice (data not shown)
Oral exposure = assay type: in vivo, mice; settings: male, SCID, mouse, plasma, 10 mg/kg
Method in brief: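 Non-tumour-bearing male SCID mice were given single oral gavage at 10 mg/kg in 100% PEG200. Three mice per time point were sacrificed at 1, 3 and 6 h. 300 μL blood was taken per animal and centrifuged at 15000 rpm for 10 min. Plasma was stored at −80 °C and quantified by validated LC-MS/MS. Values are mean ± SD.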

AR protein [2] = molecular target: T1, AR protein (Homo sapiens, UniProt P10275); experiment: Western blotting of AR protein in VCaP cells; assay type: cell-based; settings: for time within which AR protein level is effectively reduced / treatment time for near-complete AR depletion: VCaP cell line
T1 sequence (P10275 1-920): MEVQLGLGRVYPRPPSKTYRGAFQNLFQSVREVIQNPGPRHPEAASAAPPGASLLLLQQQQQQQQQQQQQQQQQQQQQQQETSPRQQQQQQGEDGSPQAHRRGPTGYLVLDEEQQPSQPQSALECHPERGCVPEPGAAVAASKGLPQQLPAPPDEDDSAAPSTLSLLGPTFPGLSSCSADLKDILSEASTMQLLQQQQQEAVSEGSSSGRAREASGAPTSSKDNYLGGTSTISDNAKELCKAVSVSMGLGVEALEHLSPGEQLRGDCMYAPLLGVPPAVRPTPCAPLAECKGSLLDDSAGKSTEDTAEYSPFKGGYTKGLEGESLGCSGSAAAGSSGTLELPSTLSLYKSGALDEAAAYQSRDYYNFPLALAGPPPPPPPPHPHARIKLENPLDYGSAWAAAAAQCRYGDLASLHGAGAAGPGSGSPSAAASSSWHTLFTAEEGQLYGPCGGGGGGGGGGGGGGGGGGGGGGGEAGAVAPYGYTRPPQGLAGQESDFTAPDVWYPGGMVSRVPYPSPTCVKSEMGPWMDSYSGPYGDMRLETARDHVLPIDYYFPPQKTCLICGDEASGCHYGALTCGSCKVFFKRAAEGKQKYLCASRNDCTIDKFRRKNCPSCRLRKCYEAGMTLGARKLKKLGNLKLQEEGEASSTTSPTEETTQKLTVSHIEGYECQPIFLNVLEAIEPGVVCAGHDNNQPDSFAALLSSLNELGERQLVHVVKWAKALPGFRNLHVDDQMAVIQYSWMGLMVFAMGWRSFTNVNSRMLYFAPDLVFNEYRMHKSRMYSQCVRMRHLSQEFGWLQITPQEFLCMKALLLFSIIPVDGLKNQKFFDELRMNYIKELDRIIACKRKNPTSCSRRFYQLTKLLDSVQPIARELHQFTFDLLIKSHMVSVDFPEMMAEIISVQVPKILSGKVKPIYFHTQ

[3] = molecular target: T2, AR protein (AR T878A mutation) (Homo sapiens, UniProt P10275, T878A); experiment: Western blotting of AR protein in LNCaP cells; assay type: cell-based; settings: LNCaP cell line
T2 sequence (P10275 1-920 T878A): T1 sequence (P10275 1-920) with T878A

AR protein [4] = molecular target: T1, AR protein; experiment: Pharmacodynamics: Western blot of AR protein in VCaP xenograft tumors; assay type: in vivo, mice
[5] = Drug concentrations in plasma and VCaP tumor tissue in SCID mice; assay type: in vivo; settings: VCaP tumor tissue, single 20 mg/kg PO, 6 h
Method in brief: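 Male CB17 SCID mice carried subcutaneous VCaP xenografts (5 × 10^6 cells in 5 mg/mL Matrigel). At approximately 200 mm3 tumour volume, mice received single 20 mg/kg oral gavage in 100% PEG200. Plasma and tumour were taken at 6 and 24 h, three mice per time point. Tumours were frozen, ground in liquid nitrogen, homogenised in water:acetonitrile 4:1 at 4 °C, acetonitrile-precipitated, then assayed by validated LC-MS/MS.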

VCaP xenograft tumor = experiment: Antitumor activity in the VCaP xenograft tumor model; assay type: in vivo; settings: all dose levels, daily oral, entire 21 day experiment, SCID mice
[6] = single oral administration 20 mg/kg, 6 h
[7] = single oral administration 20 mg/kg, 24 h

## Cc1cc([C@H](C(=O)N2C[C@H](O)C[C@H]2C(=O)N[C@@H](CC(=O)N2CCC(N3CCC(C#Cc4ccc(C(=O)NC5C(C)(C)C(Oc6ccc(C#N)c(Cl)c6)C5(C)C)cc4)CC3)CC2)c2ccc(-c3scnc3C)cc2)C(C)C)on1 (stereo partly shown) [ARD-61]
[1]
  oral bioavailability: no oral bioavailability

## CC1(C)[C@H](NC(=O)c2ccc(N3CCN(CCNc4ccc5c(c4)C(=O)N(C4CCC(=O)NC4=O)C5=O)CC3)cc2)C(C)(C)[C@H]1Oc1ccc(C#N)c(Cl)c1 (stereo partly drawn) [Compound 16, N-((1R,3R)-3-(3-Chloro-4-cyanophenoxy)-2,2,4,4-tetramethylcyclobutyl)-4-(4-(2-((2-(2,6-dioxopiperidin-3-yl)-1,3-dioxoisoindolin-5-yl)amino)ethyl)piperazin-1-yl)benzamide]
Oral exposure
  concentration at 1 h: 1600 nM
  concentration at 3 h: 1200 nM
  concentration at 6 h: 800 nM

## CC1(C)[C@H](NC(=O)c2ccc(N3CCN(CC4CN(c5ccc6c(c5)C(=O)N(C5CCC(=O)NC5=O)C6=O)C4)CC3)cc2)C(C)(C)[C@H]1Oc1ccc(C#N)c(Cl)c1 (stereo partly drawn) [Compound 26, N-((1R,3R)-3-(3-Chloro-4-cyanophenoxy)-2,2,4,4-tetramethylcyclobutyl)-4-(4-((1-(2-(2,6-dioxopiperidin-3-yl)-1,3-dioxoisoindolin-5-yl)azetidin-3-yl)methyl)piperazin-1-yl)benzamide]
AR protein [2]
  time within which AR protein level is effectively reduced: ≤ 3 h
  treatment time for near-complete AR depletion: 6 h
[3]
  time within which AR protein level is effectively reduced: ≤ 3 h
  treatment time for near-complete AR depletion: 6 h
AR protein [4]; [6]
  reduction of AR protein level in VCaP tumor tissue: modest effect
AR protein [4]; [7]
  reduction of AR protein level in VCaP tumor tissue: effective in reducing the levels of AR protein

## CC1(C)[C@H](NC(=O)c2ccc(N3CCN(C4CCN(c5ccc6c(c5)C(=O)N(C5CCC(=O)NC5=O)C6=O)CC4)CC3)cc2)C(C)(C)[C@H]1Oc1ccc(C#N)c(Cl)c1 (stereo partly drawn) [Compound 27, N-((1R,3R)-3-(3-Chloro-4-cyanophenoxy)-2,2,4,4-tetramethylcyclobutyl)-4-(4-(1-(2-(2,6-dioxopiperidin-3-yl)-1,3-dioxoisoindolin-5-yl)piperidin-4-yl)piperazin-1-yl)benzamide]
AR protein [2]
  time within which AR protein level is effectively reduced: ≤ 3 h
  treatment time for near-complete AR depletion: 6 h
[3]
  time within which AR protein level is effectively reduced: ≤ 3 h
  treatment time for near-complete AR depletion: 6 h
[5]
  tumor concentration (mean ± SD): 314.8 ± 93.7 ng/kg
AR protein [4]; [6]
  reduction of AR protein level in VCaP tumor tissue: only modestly
AR protein [4]; [7]
  reduction of AR protein level in VCaP tumor tissue: only modestly

## CC1(C)[C@H](NC(=O)c2ccc(N3CCN(CC4CCN(c5ccc6c(c5)C(=O)N(C5CCC(=O)NC5=O)C6=O)CC4)CC3)cc2)C(C)(C)[C@H]1Oc1ccc(C#N)c(Cl)c1 (stereo partly drawn) [Compound 28, N-((1R,3R)-3-(3-Chloro-4-cyanophenoxy)-2,2,4,4-tetramethylcyclobutyl)-4-(4-((1-(2-(2,6-dioxopiperidin-3-yl)-1,3-dioxoisoindolin-5-yl)piperidin-4-yl)methyl)piperazin-1-yl)benzamide]
AR protein [2]
  time within which AR protein level is effectively reduced: ≤ 3 h
  treatment time for near-complete AR depletion: 6 h
[3]
  time within which AR protein level is effectively reduced: ≤ 3 h
  treatment time for near-complete AR depletion: 6 h
AR protein [4]; daily oral 10 mg/kg for 3 days, 3 and 6 h after last dose
  reduction of AR protein level in VCaP tumor tissue: effectively reduces the levels of AR protein
AR protein [4]; daily oral 10 mg/kg for 3 days, 24 h after last dose
  reduction of AR protein level in VCaP tumor tissue: only a modest effect
AR protein [4]; [6]
  reduction of AR protein level in VCaP tumor tissue: modest effect
AR protein [4]; [7]
  reduction of AR protein level in VCaP tumor tissue: effective in reducing the levels of AR protein
VCaP xenograft tumor
  maximum weight loss: no more than 5%

## CC1(C)[C@H](NC(=O)c2ccc(N3CCC(N4CCN(c5ccc6c(c5)C(=O)N(C5CCC(=O)NC5=O)C6=O)CC4)CC3)cc2)C(C)(C)[C@H]1Oc1ccc(C#N)c(Cl)c1 (stereo partly drawn) [Compound 33, N-((1R,3R)-3-(3-Chloro-4-cyanophenoxy)-2,2,4,4-tetramethylcyclobutyl)-4-(4-(4-(2-(2,6-dioxopiperidin-3-yl)-1,3-dioxoisoindolin-5-yl)piperazin-1-yl)piperidin-1-yl)benzamide]
AR protein [2]
  time within which AR protein level is effectively reduced: ≤ 3 h
[3]
  time within which AR protein level is effectively reduced: ≤ 3 h

## CC1(C)[C@H](NC(=O)c2ccc(N3CCC(CN4CCN(c5ccc6c(c5)C(=O)N(C5CCC(=O)NC5=O)C6=O)CC4)CC3)cc2)C(C)(C)[C@H]1Oc1ccc(C#N)c(Cl)c1 (stereo partly drawn) [Compound 34, N-((1R,3R)-3-(3-Chloro-4-cyanophenoxy)-2,2,4,4-tetramethylcyclobutyl)-4-(4-((4-(2-(2,6-dioxopiperidin-3-yl)-1,3-dioxoisoindolin-5-yl)piperazin-1-yl)methyl)piperidin-1-yl)benzamide]
AR protein [2]
  time within which AR protein level is effectively reduced: ≤ 3 h
  treatment time for near-complete AR depletion: 6 h
[3]
  time within which AR protein level is effectively reduced: ≤ 3 h
  treatment time for near-complete AR depletion: 6 h

## CC1(C)[C@@H](NC(=O)c2ccc(N3CCN(CC4CCN(c5ccc6c(c5)C(=O)N(C5CCC(=O)NC5=O)C6=O)CC4)CC3)cc2)C[C@@H]1Oc1ccc(C#N)c(Cl)c1 (stereo partly drawn) [Compound 43, N-((1S,3S)-3-(3-Chloro-4-cyanophenoxy)-2,2-dimethylcyclobutyl)-4-(4-((1-(2-(2,6-dioxopiperidin-3-yi)-1,3-dioxoisoindolin-5-yl)-piperidin-4-yl)methyl)piperazin-1-yl)benzamide]
AR protein [2]; VCaP, AR degradation
  times less potent than compound 28: approximately 100

## CNC(=O)c1ccc(N2C(=S)N(c3ccc(C#N)c(C(F)(F)F)c3)C(=O)C2(C)C)cc1F [enzalutamide, reference compound]
VCaP xenograft tumor
  maximum weight loss: no more than 5%
